# Measured values reported in ChEMBL document CHEMBL3244228, “Synthesis and biological properties of 2-, 5-, and 6-fluoronorepinephrines” (J Med Chem, 1979).
# Calls of active or inactive are those of the source. The rule behind the calls is not given here.
# Tests used:
# [1] = Agonist activity at beta-adrenergic receptor in Hartley guinea pig atria assessed as maximal increase in contraction rate; design: species or system Cavia porcellus
# Procedure, shortened: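 Atria from 250-300 g male Hartley guinea pigs, bathed in 10 mL Tyrode's at 37 °C under 95% O2/5% CO2, dosed at 0.1 to 100 μM. Contraction rate read 60 s after each dose against the pre-experiment rate and expressed as percent of the maximal increase given by (±)-NE. EC50 ± SD from eight dose-response curves.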
# [2] = Agonist activity at beta-adrenergic receptor in Hartley guinea pig ileum assessed as maximal relaxation; format: tissue-based; settings: Cavia porcellus
# [3] = Agonist activity at alpha-adrenergic receptor in Hartley guinea pig aorta assessed as maximal contraction; format: tissue-based, Cavia porcellus
# Procedure, shortened: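 Aortic strip from 250-300 g male Hartley guinea pigs, in 10 mL Tyrode's solution at 37 °C aerated with 95% O2/5% CO2. Full concentration range, 0.1 to 100 μM. Response is percent of maximal contraction (largest contraction per dose relative to the maximum for (±)-NE). EC50 ± SD estimated from eight dose-response curves.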
# Cavia porcellus [4] = organism: Cavia porcellus; test: Agonist activity at alpha-adrenergic receptor in Hartley guinea pig aorta assessed as maximal contraction in presence of alpha-adrenergic receptor antagonist phentolamine; format: tissue-based
# Cavia porcellus [5] = organism: Cavia porcellus; test: Agonist activity at beta-adrenergic receptor in Hartley guinea pig atria assessed as maximal increase in contraction rate in presence of alpha-adrenergic receptor antagonist phentolamine
# [6] = molecular target: Adrenergic receptor alpha; test: Displacement of [3H]WB4101 from alpha-adrenergic receptor in Sprague-Dawley rat cerebral cortical membrane
# Cavia porcellus [7] = organism: Cavia porcellus; test: Agonist activity at beta-adrenergic receptor in Hartley guinea pig atria assessed as maximal increase in contraction rate in presence of beta-adrenergic receptor antagonist propranolol
# Cavia porcellus [8] = organism: Cavia porcellus; test: Agonist activity at alpha-adrenergic receptor in Hartley guinea pig aorta assessed as maximal contraction in presence of beta-adrenergic receptor antagonist propranolol; format: tissue-based
# [9] = molecular target: Adrenergic receptor alpha; test: Agonist activity at alpha-adrenergic receptor in Sprague-Dawley rat cerebral cortex assessed as [3H]cAMP accumulation by liquid scintillation spectroscopy in presence of propranolol; format: functional, tissue-based
# Procedure, shortened: (§1)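 Male Sprague-Dawley rat cerebral cortical slices (260 μm, cross-chopped) are preincubated 15 min in Krebs-Ringer bicarbonate glucose buffer, labelled 40 min at 37 °C with adenine (30 μM) plus [3H]adenine, then equilibrated 5 min. Amines are applied at 1 to 100 μM for 10 min, with propranolol 10 μM for α responses and phentolamine 10 μM for β responses. Cyclic [3H]AMP is isolated from TCA extracts on a double column, corrected for carrier recovery and reported as percent conversion. EC50 from six dose-response curves.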
# [10] = molecular target: Adrenergic receptor alpha (Rattus norvegicus) (UniProt P15823+P23944+P43140+P22086+P19328+P22909); test: Agonist activity at alpha-adrenergic receptor in Sprague-Dawley rat cerebral cortex assessed as [3H]cAMP accumulation by liquid scintillation spectroscopy in presence of propranolol and phentolamine; format: functional, tissue-based
# Adrenergic receptor beta [11] = molecular target: T1, Adrenergic receptor beta (Rattus norvegicus, UniProt P18090+P10608+P26255); test: Displacement of [3H]dihydroalprenolol from beta-adrenergic receptor in Sprague-Dawley rat cerebral cortical membrane
# Adrenergic receptor beta [12] = molecular target: T1, Adrenergic receptor beta; test: Agonist activity at beta-adrenergic receptor in Sprague-Dawley rat cerebral cortex assessed as [3H]cAMP accumulation by liquid scintillation spectroscopy in presence of phentolamine; format: functional, tissue-based; procedure, shortened: as §1
SMILES,EC50 [1],EC50 [2],EC50 [3],Activity (Cavia porcellus [4]),Activity (Cavia porcellus [5]),EC50 [6],Activity (Cavia porcellus [7]),Activity (Cavia porcellus [8]),EC50 [9],Activity [10],EC50 (Adrenergic receptor beta [11]),EC50 (Adrenergic receptor beta [12])
NCC(O)c1ccc(O)c(O)c1 (configuration not stated),0.7 µM,15.6 µM,2.6 µM,–,–,–,–,–,–,–,–,–
Cl.NCC(O)c1cc(O)c(O)cc1F (racemic),72 µM,–,2.5 µM,inactive,Active,3 µM,inactive,Active,5 µM,inactive,–,–
Cl.NCC(O)c1ccc(O)c(O)c1F (racemic),0.6 µM,–,110 µM,inactive,Active,> 100 µM,inactive,Active,> 100 µM,Active,–,–
Cl.NCC(O)c1cc(O)c(O)c(F)c1 (racemic),0.11 µM,44 µM,2.4 µM,inactive,Active,15 µM,inactive,Active,5 µM,–,4 µM,2 µM
